# From the RNAGym collection of RNA variant scans (doi:10.1126/science.aae0568)
# Variants at the floor of the assay were thinned out.
# B1: tRNA (parent)
# chain: GUUCCGUUGGCGUAAUGGUAACGCGUCUCCCUCCUAAGGAGAAGACUGCGGGUUCGAGUCCCGUACGGAACG
# Variants of: B1
# Assay: yeast fitness relative to wild type (ratio to wild type); higher = fitter; tRNA-Arg(CCU), competitive growth, 37 C, YPD
# In short: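 Genotype frequency changes were the basis for Darwinian fitness relative to wild type. The frequencies came from 100-nucleotide paired-end sequencing of gene amplicons from the start population and each end population of pooled yeast strains with tRNA-Arg(CCU) gene variants at the native locus. Competition ran in YPD at 37°C for 24 hours in six replicates, genotypes needed ≥ 100 starting reads, and estimates < 0.5 were set to 0.5.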
row,Variant,yeast fitness
1,G9A G39C A42C C49A,≤ 0.5
2,G10A G23A C34G,≤ 0.5
3,G9A C27G C31U C46G G51C G52A,≤ 0.5
4,G9C C27A C33A G63A A70G,≤ 0.5
5,G10A C30U C34U A42U A57G,≤ 0.5
6,G10A G23C G52A,0.565
7,G10A G63C C66U,≤ 0.5
8,G10A A20G U35G A37G,≤ 0.5
9,G9C G10C U47A G68C,≤ 0.5
10,G10A C27U C34G A37U G41C G48A,0.573
11,G9C A15C C34G C66A A69C,≤ 0.5
12,G9A G44C C66U,0.552
13,G10A A15C A37C C62A,0.636
14,G10A G18A A42C C61A,0.858
15,G9A G18A A21C C29U G58C C66G,≤ 0.5
16,G10A C27U A40C U47A G48C,0.585
17,G9C C24U G48C G51A,≤ 0.5
18,G10A A40U G52C C62A A65C A70U,0.655
19,G9A G10A U28A G39A G48A C61G C66G,≤ 0.5
20,G9C C22A C34A A70G,≤ 0.5
21,G9C G25C C66U A70C,0.55
22,G9A C61U,0.949
23,G10A A21C C24A C66A,≤ 0.5
24,G9C U16G C31A C60A,≤ 0.5

row,Variant,yeast fitness
1,G9C A14U G48C U64G,≤ 0.5
2,G9A G44U,0.766
3,G10A C24A A43C C61U,≤ 0.5
4,G9C A21G G44C U47C A70U,≤ 0.5
5,G9A C22A C33G U35A C55U,≤ 0.5
6,G9C U32G C33G G50A U53G,≤ 0.5
7,G9C A15C U16C C34G C66A A69C,≤ 0.5
8,G10A C49A,0.521
9,G9U C22U,0.715
10,G10A C22G C62U,≤ 0.5
11,G10A U13A C24A,0.582
12,G9A G50C,0.947
13,G10A A14U C31A C46A A65U,≤ 0.5
14,G9C A40U A70U,≤ 0.5
15,G9A C29U U59A,0.561
16,G9U C11A C24G C30G,≤ 0.5
17,G9A C22G U28A C31G C55A G68C,≤ 0.5
18,G9A G25C,0.931
19,G9C U16A C24U C30U C62U,≤ 0.5
20,G9A U16C A21G A42G,≤ 0.5
21,G9A C30A A65C,0.664
22,G9A C22G A36U,0.666
23,G9A G17A C22G A40G G41C,≤ 0.5
24,G9A G38C G41C A45G,≤ 0.5

row,Variant,yeast fitness
1,G10A A43U C60U,≤ 0.5
2,G9A G17C A43U,≤ 0.5
3,G9A C31G,0.819
4,G9C G23A,0.544
5,G9A U13A C24A A45C,≤ 0.5
6,G9C A15G C49A,0.601
7,G10A U16A,0.708
8,G9C G63A,0.72
9,G9C A20C U47C C66A,0.543
10,G10A A15G,0.782
11,G10A A14U,≤ 0.5
12,G9A C11U C29U A65U,≤ 0.5
13,G9C A15G G58C,0.564
14,G10A A42C A43C A70U,≤ 0.5
15,G9C C61A,0.531
16,G9C C27U U47C C55U C62G A69U,≤ 0.5
17,G10A G18C C33G C66G,≤ 0.5
18,G9C U28G A65C,0.582
19,G9A U16A A42C U53C C62A,≤ 0.5
20,G9C C11A A40C A70U,0.704
21,G9A C27G C31U C46G G51C A70U,≤ 0.5
22,G10A G12A G68C,≤ 0.5
23,G9C U16G A20G,0.803
24,G9C C27U G58C,0.639

row,Variant,yeast fitness
1,G10A C24G C33G A45U G68C,≤ 0.5
2,G9C A42C C49G U53A,≤ 0.5
3,G9A C11U C66U,0.779
4,G9C U19C C31A,≤ 0.5
5,G9A U16A C30G A57C,≤ 0.5
6,G9A G51C G52C,≤ 0.5
7,G10A C27U G56A C60U,0.556
8,G10A C29A C34G A43C C60G,0.663
9,G9A U26A,0.837
10,G10A U16A A65G,0.542
11,G9A G12C A14C,0.535
12,G10A C30A C31G,≤ 0.5
13,G9A C27A,0.955
14,G10A C55U C61A,≤ 0.5
15,G10A C31U G38C G63A A65G G68C A69G,≤ 0.5
16,G10A C34U G44A,≤ 0.5
17,G10A C11A G38A G52C C61A,≤ 0.5
18,G9A C30U A57G,≤ 0.5
19,G10A C34G A69U,≤ 0.5
20,G9C C27U U47G G50A,≤ 0.5
21,G10A C29A A42U U64C,0.529
22,G9C G10C C66U,≤ 0.5
23,G9C U13A U59A,0.718
24,G9C G12C C33U U35A,≤ 0.5

row,Variant,yeast fitness
1,G9C G17C C27G U35A C49A A69U,0.536
2,G9C A21G A42G,≤ 0.5
3,G10A U13G C22G C46G,≤ 0.5
4,G9U A70C,1.13
5,G9A G10A C31G G52A A65C,≤ 0.5
6,G9C C29U C49A C61U,≤ 0.5
7,G9C U13A G25A A40C A57C C61G G67A,≤ 0.5
8,G9C U16C C30A G41C A45C C46G,≤ 0.5
9,G9C G10C A36U,≤ 0.5
10,G10A G17C C30G C33G C61A A65U,≤ 0.5
11,G9C A14U G51A U64G,0.608
12,G9A C11U C31U,0.704
13,G9A C24U U32G,≤ 0.5
14,G9C A36U A40U G44A G63A,≤ 0.5
15,G9C A21G C34G,≤ 0.5
16,G9A C30G C31G A43G A65G,≤ 0.5
17,G10A A14C G17A C22G C24G C30A,0.775
18,G9A G39A A45G G50A,≤ 0.5
19,G9C U54C U59C A69G,≤ 0.5
20,G9C C24G C49U A65C,≤ 0.5
21,G10A C33G A70U,≤ 0.5
22,G9C C22U U26C G58C G68U,≤ 0.5
23,G9C C62A,0.576
24,G9C C62G,0.608

row,Variant,yeast fitness
1,G9C A21G U64A,≤ 0.5
2,G9A C29G G63A,0.525
3,G10A C27G U28G C34U C46G,0.576
4,G10A A15U A36U,≤ 0.5
5,G9A C29U U59G A65C,≤ 0.5
6,G9C U13A G25A A40C A57C G58A C61A G67A,≤ 0.5
7,G9C U28A A40C U59C,≤ 0.5
8,G9A C33U U47C,≤ 0.5
9,G9C C24U U26G C62G A70U,≤ 0.5
10,G9C A15G C27A C31G G50A,0.642
11,G9A C24G C34G,0.633
12,G10A A20C G38A G41A U47A,≤ 0.5
13,G9A C22U C30G C61U,≤ 0.5
14,G10A C66U,0.635
15,G9C U59A,0.737
16,G9C U53A C66U,≤ 0.5
17,G9A C24U A40U G68C,≤ 0.5
18,G9A C24G A37C A70U,≤ 0.5
19,G10A A42G,0.656
20,G9A C34A G58A,0.667
21,G9C A43G,0.706
22,G9A C34G G38C,≤ 0.5
23,G9U C11G U32G G56A,≤ 0.5
24,G9C A14C A15U G23A C34A G52C,≤ 0.5

row,Variant,yeast fitness
1,G9A G51C,0.539
2,G9C A14C U19G A42U,≤ 0.5
3,G9C U54G,0.605
4,G9A C27A A42C C49G G51C A65C,≤ 0.5
5,G9A U26G C30A,0.636
6,G9C A15G C30U C46A U54A A57G,≤ 0.5
7,G10A C11U A20G A40G C55G,≤ 0.5
8,G10A G68C,0.768
9,G10A C29U C30G C34A U53C,≤ 0.5
10,G10A C22G G25C,≤ 0.5
11,G9A U16C A20C C61U,≤ 0.5
12,G9A C34G U47C,≤ 0.5
13,G9C C29U A70C,≤ 0.5
14,G10A C31A C61U,≤ 0.5
15,G9A C30U G44A,0.615
16,G9A C24G A40C,≤ 0.5
17,G9C U16G C29G A40G,≤ 0.5
18,G9A C31U C60U A65G,≤ 0.5
19,G9A G23A G25C U28C A57U A70U,≤ 0.5
20,G10A C22A C46A,≤ 0.5
21,G9A C22G A45G,0.588
22,G10A C24A C30A C31G A43U,≤ 0.5
23,G9A U13C U19C C34U,0.549
